From ChEMBL document CHEMBL2321682, “Synthesis and Anti-inflammatory Evaluation of Novel Benzimidazole and Imidazopyridine Derivatives” (ACS Med Chem Lett, 2013)

system: Mus musculus; experiment: Antiinflammatory activity against LPS-induced C57BL/6 mouse sepsis model assessed as increase in survival rate at 15 mg/kg, iv administered 15 mins after LPS injection measured for 7 days; assay type: functional; details: not given
How it was run: (§1)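 Mice received LPS 20 mg/kg iv. Test agent was given iv as its HCl salt at 15 mg/kg, either 15 min after LPS (line 1, therapeutic) or 15 min before LPS (line 2, preventive). Survival and body weight were recorded daily for 7 days. Data pool two experiments, n = 12 per group, compared with the LPS-alone group.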

Structure (SMILES)	Activity
CCCn1c(-c2c[nH]c3ncccc23)nc2ccc(N3CCN(C)CC3)nc21.Cl	50%

system: Mus musculus; experiment: Antiinflammatory activity against LPS-induced C57BL/6 mouse sepsis model assessed as increase in survival rate at 15 mg/kg, iv administered 15 mins prior to LPS injection measured for 7 days; assay type: functional; details: not given; how it was run: as §1

Structure (SMILES)	Activity
CCCn1c(-c2c[nH]c3ncccc23)nc2ccc(N3CCN(C)CC3)nc21.Cl	50%

system: not listed separately; experiment: Cytotoxicity against human HL7702 cells assessed as inhibition of cell viability at 20 uM after 24 to 72 hrs by MTT assay; assay type: cell-based; details: l02, 20 µM
How it was run: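 Human normal liver HL-7702 cells exposed to 20 μM compound for 24, 48 and 72 h; viability read by MTT.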

Structure (SMILES)	Activity
CCCn1c(-c2ccc(OCCCN(C)C)cc2)nc2ccc(N3CCN(C)CC3)nc21	Non-toxic
CCCn1c(-c2c[nH]c3ncccc23)nc2ccc(N3CCN(C)CC3)nc21 [listing 1 of 2 here]	Non-toxic
CCCn1c(-c2c[nH]c3ccc(Br)cc23)nc2ccc(N3CCN(C)CC3)nc21	Toxic

system: RAW264.7; experiment: Inhibition of LPS-induced TNF-alpha secretion in mouse RAW264.7 cells pretreated for 2 hrs prior to LPS addition measured after 22 hrs by ELISA; assay type: functional, cell-based; details: not given
How it was run: (§2)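 Dose–response for IC50. RAW264.7 cells were seeded at 1.2 × 10^6/plate overnight at 37 °C, 5% CO2. They were pretreated 2 h with 1.0, 5.0 or 10 μM compound, then given LPS 0.5 μg/mL for 22 h. Medium TNF-α or IL-6 was quantified by ELISA and normalized to total protein.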

Structure (SMILES)	IC50	inhibition
CCCn1c(-c2ccc(OCCCN(C)C)cc2)nc2ccc(N3CCN(C)CC3)nc21	12.4 µM	Dose-dependent effect
CCCn1c(-c2c[nH]c3ncccc23)nc2ccc(N3CCN(C)CC3)nc21 [listing 2 of 2 here]		Dose-dependent effect
CCCn1c(-c2c[nH]c3ccccc23)nc2ccc(N3CCN(C)CC3)nc21	14.2 µM	Dose-dependent effect
CCCn1c(-c2c[nH]c3ncccc23)nc2ccc(N3CCN(C)CC3)nc21 [listing 1 of 2 here]	4.79 µM	
CCCn1c(-c2ccc(C)s2)nc2ccc(N3CCN(C)CC3)nc21	7.25 µM	Dose-dependent effect
CCCn1c(-c2c[nH]c3ccc(Br)cc23)nc2ccc(N3CCN(C)CC3)nc21	1.99 µM	Dose-dependent effect

system: RAW264.7; experiment: Inhibition of LPS-induced IL-6 secretion in mouse RAW264.7 cells pretreated for 2 hrs prior to LPS addition measured after 22 hrs by ELISA; assay type: functional, cell-based; details: not given; how it was run: as §2

Structure (SMILES)	IC50	inhibition
CCCn1c(-c2ccc(OCCCN(C)C)cc2)nc2ccc(N3CCN(C)CC3)nc21	3.28 µM	Dose-dependent effect
CCCn1c(-c2c[nH]c3ncccc23)nc2ccc(N3CCN(C)CC3)nc21 [listing 2 of 2 here]		Dose-dependent effect
CCCn1c(-c2c[nH]c3ccccc23)nc2ccc(N3CCN(C)CC3)nc21	4.3 µM	Dose-dependent effect
CCCn1c(-c2c[nH]c3ncccc23)nc2ccc(N3CCN(C)CC3)nc21 [listing 1 of 2 here]	1.62 µM	
CCCn1c(-c2ccc(C)s2)nc2ccc(N3CCN(C)CC3)nc21	2.81 µM	Dose-dependent effect
CCCn1c(-c2c[nH]c3ccc(Br)cc23)nc2ccc(N3CCN(C)CC3)nc21	1.21 µM	Dose-dependent effect

system: RAW264.7; experiment: Inhibition of LPS-induced IL-6 secretion in mouse RAW264.7 cells at 10 uM pretreated for 2 hrs prior to LPS addition measured after 22 hrs by ELISA; assay type: functional; details: not given
How it was run: (§3)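 RAW 264.7 macrophages seeded at 4.0 × 10^5/plate overnight (37 °C, 5% CO2), pretreated 2 h with 10 μM compound (omeprazole as comparator), then LPS 0.5 μg/mL for 22 h. TNF-α and IL-6 in medium measured by ELISA, normalized to total cellular protein.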

Structure (SMILES)	inhibition at 10 µM
CCCn1c(-c2ccc(OCCCN(C)C)cc2)nc2ccc(N3CCN(C)CC3)nc21	> 50%
CCCn1c(-c2c[nH]c3ccccc23)nc2ccc(N3CCN(C)CC3)nc21	81.4%
CCCn1c(-c2c[nH]c3ncccc23)nc2ccc(N3CCN(C)CC3)nc21 [listing 1 of 2 here]	> 50%
CCCn1c(-c2ccc(C)s2)nc2ccc(N3CCN(C)CC3)nc21	> 50%
CCCn1c(-c2c[nH]c3ccc(Br)cc23)nc2ccc(N3CCN(C)CC3)nc21	> 50%

system: RAW264.7; experiment: Inhibition of LPS-induced TNF-alpha secretion in mouse RAW264.7 cells at 10 uM pretreated for 2 hrs prior to LPS addition measured after 22 hrs by ELISA; assay type: functional; details: not given; how it was run: as §3

Structure (SMILES)	inhibition at 10 µM
CCCn1c(-c2cn(C)c3ccccc23)nc2ccc(N3CCN(C)CC3)nc21	50%
CCCn1c(-c2ccc(OCCCN(C)C)cc2)nc2ccc(N3CCN(C)CC3)nc21	50%
CCCn1c(-c2ccccc2Br)nc2ccc(N3CCN(C)CC3)nc21	50%
CCCn1c(-c2c[nH]c3ccccc23)nc2ccc(N3CCN(C)CC3)nc21	64.8%
Cc1ccc(-c2nc3ccc(N4CCN(C)CC4)nc3[nH]2)s1	50%
CCN(CC)CCn1c(-c2ccccc2OC)nc2cc(Cl)ccc21	50%
CCCn1c(-c2ccccc2OC)nc2ccc(N3CCN(C)CC3)nc21	50%
CCCn1c(-c2ccccc2F)nc2ccc(N3CCN(C)CC3)nc21	50%
CCCn1c(-c2c[nH]c3ncccc23)nc2ccc(N3CCN(C)CC3)nc21 [listing 1 of 2 here]	50%
COc1ccccc1-c1nc2ccc(N3CCN(C)CC3)nc2[nH]1	50%
CCCn1c(-c2ccc(C)s2)nc2ccc(N3CCN(C)CC3)nc21	50%
CCCn1c(-c2ccc(C)s2)nc2ccc(N3CCOCC3)nc21	50%
CCCn1c(-c2cn(C)c3ccccc23)nc2ccc(N3CCOCC3)nc21	50%
CN1CCN(c2ccc3nc(-c4c[nH]c5ccccc45)[nH]c3n2)CC1	50%
CCCn1c(-c2c[nH]c3ccc(Br)cc23)nc2ccc(N3CCN(C)CC3)nc21	50%
